Measurements from ChEMBL document CHEMBL1165950, “Design and synthesis of new potent anticancer pyrazoles with high FLT3 kinase inhibitory selectivity” (Bioorg Med Chem, 2010).

Legend:
Type in all cases: functional
UACC-257 [1] = experiment: Cytotoxicity against human UACC257 cells assessed as cell growth at 0.01 uM after 48 hrs by sulforhodamine B assay; conditions: UACC-257, 48 h, read-out: Activity
NCI-H226 = experiment: Cytotoxicity against human NCI-H226 cells assessed as cell growth at 0.001 uM after 48 hrs by sulforhodamine B assay; conditions: NCI-H226, 48 h, read-out: Activity
SW-620 = experiment: Cytotoxicity against human SW620 cells assessed as cell growth at 10 uM after 48 hrs by sulforhodamine B assay; conditions: SW-620, 48 h, read-out: Activity
BT-549 = experiment: Cytotoxicity against human BT549 cells assessed as cell growth at 1 uM after 48 hrs by sulforhodamine B assay; conditions: BT-549, 48 h, read-out: Activity
Outline: (§1)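 NCI-60 five-dose screen. Cells were grown in RPMI 1640 with 5% FBS and 2 mM L-glutamine, plated at 5000–40,000 cells/well and preincubated for 24 h. Time-zero plates were TCA-fixed. DMSO-solubilized drug was added at five concentrations (10-fold or ½-log serial dilutions) for 48 h at 37 °C, 5% CO2. Cells were TCA-fixed, stained with 0.4% SRB and read at 515 nm. Percent growth used time-zero, control and test absorbances.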

SF-268 = experiment: Cytotoxicity against human SF268 cells assessed as cell growth at 1 uM after 48 hrs by sulforhodamine B assay; conditions: SF-268, 48 h, read-out: Activity
HCT-15 = experiment: Cytotoxicity against human HCT15 cells assessed as cell growth at 10 uM; conditions: read-out: Activity
Outline: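 Single-dose NCI-60 screen at 10 µM. Cells were grown in RPMI 1640 with 5% FBS and 2 mM L-glutamine, then treated for 48 h at 37 °C. Protein was measured by SRB staining with absorbance at 515 nm. Percentage growth was recorded, and inhibition percentage was calculated as 100 minus growth percentage.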

SK-MEL-28 = experiment: Cytotoxicity against human SK-MEL-28 cells assessed as cell growth at 10 uM; conditions: read-out: Activity
Outline: (§2)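 NCI-60 screen: cells grown in RPMI 1640 with 5% FBS and 2 mM L-glutamine, plated at 5000–40,000 cells/well according to doubling time, and preincubated 24 h at 37 °C, 5% CO2. The single 10 µM dose (DMSO stock) was added, then incubated 48 h. Cells were TCA-fixed and stained with 0.4% SRB, read at 515 nm, and growth % calculated against time-zero and control plates.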

MDA-MB-231 = experiment: Cytotoxicity against human MDA-MB-231 cells assessed as cell growth at 1 uM after 48 hrs by sulforhodamine B assay; conditions: MDA-MB-231, 48 h, read-out: Activity
SF-295 [2] = experiment: Growth inhibition of human SF295 cells after 48 hrs by sulforhodamine B assay; conditions: SF-295, 48 h
Outline: (§3)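 NCI 60-cell screen, five-dose mode. Cells grown in RPMI 1640 with 5% FBS and 2 mM L-glutamine and plated at 5000-40,000 cells/well according to doubling time. After 24 h preincubation, a Tz plate was TCA-fixed. Five concentrations (10-fold or 1/2 log dilutions) were applied for 48 h at 37 °C. SRB staining read at 515 nm. IC50 taken from [(Ti-Tz)/(C-Tz)]×100 = 50.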

A549 = experiment: Cytotoxicity against human A549 cells assessed as cell growth at 1 uM after 48 hrs by sulforhodamine B assay; conditions: A549, 48 h, read-out: Activity; outline: as §1
UACC-257 [3] = experiment: Growth inhibition of human UACC257 cells after 48 hrs by sulforhodamine B assay; conditions: UACC-257, 48 h; outline: as §3
UACC-257 [4] = experiment: Cytotoxicity against human UACC257 cells assessed as cell growth at 10 uM; conditions: read-out: Activity; outline: as §2
ACHN = experiment: Cytotoxicity against human ACHN cells assessed as cell growth at 1 uM after 48 hrs by sulforhodamine B assay; conditions: read-out: Activity; outline: as §1
NCI/ADR-RES [5] = experiment: Growth inhibition of human NCI/ADR-RES cells after 48 hrs by sulforhodamine B assay; outline: as §3
[6] = Cytotoxicity against human Hs 578T cells assessed as cell growth at 0.01 uM after 48 hrs by sulforhodamine B assay; conditions: read-out: Activity
NCI-H322M [7] = experiment: Growth inhibition of human NCI-H322M cells after 48 hrs by sulforhodamine B assay; outline: as §3
SF-295 [8] = experiment: Cytotoxicity against human SF295 cells assessed as cell growth at 0.001 uM after 48 hrs by sulforhodamine B assay; conditions: SF-295, 48 h, read-out: Activity
LOX IMVI = experiment: Cytotoxicity against human LOXIMVI cells assessed as cell growth at 100 nM after 48 hrs by sulforhodamine B assay; conditions: read-out: Activity
SK-MEL-5 = experiment: Cytotoxicity against human SK-MEL-5 cells assessed as cell growth at 10 uM after 48 hrs by sulforhodamine B assay; conditions: SK-MEL-5, 48 h, read-out: Activity
NCI-H522 = experiment: Cytotoxicity against human NCI-H522 cells assessed as cell growth at 100 nM after 48 hrs by sulforhodamine B assay; conditions: NCI-H522, 48 h, read-out: Activity
NCI-H322M [9] = experiment: Cytotoxicity against human NCI-H322M cells assessed as cell growth at 0.01 uM after 48 hrs by sulforhodamine B assay; conditions: read-out: Activity
MCF7 = experiment: Cytotoxicity against human MCF7 cells assessed as cell growth at 10 uM; conditions: read-out: Activity; outline: as §2
MDA-MB-468 = experiment: Cytotoxicity against human MDA-MB-468 cells assessed as cell growth at 0.001 uM after 48 hrs by sulforhodamine B assay; conditions: MDA-MB-468, 48 h, read-out: Activity
IGROV-1 = experiment: Cytotoxicity against human IGROV1 cells assessed as cell growth at 1 uM after 48 hrs by sulforhodamine B assay; conditions: IGROV-1, 48 h, read-out: Activity
UACC-62 = experiment: Cytotoxicity against human UACC62 cells assessed as cell growth at 100 nM after 48 hrs by sulforhodamine B assay; conditions: UACC-62, 48 h, read-out: Activity
NCI/ADR-RES [10] = experiment: Cytotoxicity against human NCI/ADR-RES cells assessed as cell growth at 0.01 uM after 48 hrs by sulforhodamine B assay; conditions: read-out: Activity
SNB-19 = experiment: Cytotoxicity against human SNB19 cells assessed as cell growth at 10 uM after 48 hrs by sulforhodamine B assay; conditions: SNB-19, 48 h, read-out: Activity
M14 = experiment: Cytotoxicity against human M14 cells assessed as cell growth at 0.001 uM after 48 hrs by sulforhodamine B assay; conditions: M14, 48 h, read-out: Activity
MDA-MB-435 = experiment: Cytotoxicity against human MDA-MB-435 cells assessed as cell growth at 0.001 uM after 48 hrs by sulforhodamine B assay; conditions: MDA-MB-435, 48 h, read-out: Activity
TK-10 = experiment: Cytotoxicity against human TK10 cells assessed as cell growth at 1 uM after 48 hrs by sulforhodamine B assay; conditions: TK-10, 48 h, read-out: Activity
[11] = read-out: LC50 (the source's name)

## Cc1cc(O)cc(-c2nn(CC#N)cc2-c2ccnc(-c3ccc(Oc4ccccc4)cc3)c2)c1
UACC-257 [1]
  growth at 0.01 µM: 80%
NCI-H226
  growth at 0.001 µM: 92%
SW-620
  growth at 10 µM: -100%
BT-549
  growth at 1 µM: 4%
SF-268
  growth at 1 µM: 22%
HCT-15
  growth at 10 µM: 4.26%
SK-MEL-28
  growth at 10 µM: 63.3%
MDA-MB-231
  growth at 1 µM: -13%
SF-295 [2]
  GI50: 4.42 µM
  TGI: 21.2 µM
SF-295 [2]; [11]
  CC50: 75.2 µM
A549
  growth at 1 µM: -37%
UACC-257 [3]
  GI50: 2.38 µM
  TGI: 8.38 µM
UACC-257 [3]; [11]
  CC50: 31.7 µM
UACC-257 [4]
  growth at 10 µM: 71.7%
ACHN
  growth at 1 µM: -4%
NCI/ADR-RES [5]
  GI50: 2.06 µM
  TGI: 4.56 µM
NCI/ADR-RES [5]; [11]
  CC50: 15.8 µM
[6]
  growth at 0.01 µM: 91%
NCI-H322M [7]
  GI50: 5.68 µM
  TGI: 19.2 µM
NCI-H322M [7]; [11]
  CC50: 48.6 µM
SF-295 [8]
  growth at 0.001 µM: 99%
LOX IMVI
  growth at 0.1 µM: 103%
SK-MEL-5
  growth at 10 µM: -100%
NCI-H522
  growth at 0.1 µM: 87%
NCI-H322M [9]
  growth at 0.01 µM: 89%
MCF7
  growth at 10 µM: 18.4%
MDA-MB-468
  growth at 0.001 µM: 91%
IGROV-1
  growth at 1 µM: -64%
UACC-62
  growth at 0.1 µM: 84%
NCI/ADR-RES [10]
  growth at 0.01 µM: 96%
SNB-19
  growth at 10 µM: -93%
M14
  growth at 0.001 µM: 95%
MDA-MB-435
  growth at 0.001 µM: 103%
TK-10
  growth at 1 µM: 19%
